SENP1 FRET inh: inhibitors of human SENP1 SUMO protease catalytic domain | recombinant SENP1 catalytic domain, CyPet-SUMO1-YPet FRET cleavage | inhibition, % at 10 µM | hit rate 0.21% among 360,000;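 active = inhibition at least 30% at 10 µM, raw YFP signal under a set limit, fluorescence ratio 0.5 to 1.5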;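 also: 0% = enzyme with DMSO and 100% = no enzyme wells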
Target sequence (Q9P0U3 419-644 limits assumed): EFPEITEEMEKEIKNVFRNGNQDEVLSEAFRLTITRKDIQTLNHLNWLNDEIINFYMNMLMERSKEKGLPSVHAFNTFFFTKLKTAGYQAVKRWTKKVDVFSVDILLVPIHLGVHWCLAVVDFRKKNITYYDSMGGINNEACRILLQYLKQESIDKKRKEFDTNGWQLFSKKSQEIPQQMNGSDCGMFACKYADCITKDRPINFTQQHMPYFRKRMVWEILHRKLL
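Test system: hSENP1 catalytic domain, recombinant; Amount: 20 pM final SENP1 enzyme; Medium: Tris pH 8 buffer plus EDTA, NaCl, BME, BSA, NP40, catalase; Schedule: 50 min enzyme reaction, room temperature, light-protected; Technique: FRET fluorescence in CFP and YFP emission channels; Controls: no-enzyme wells low, DMSO-plus-enzyme wells high control.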
H9c2 protect: myocardial damage modulation in H9c2 cells; hit rate 0.63% among 360,000; protection from H2O2 cell death, % at 20 µM; H9c2 cardiomyocytes, H2O2 injury protection, ATPLite, 2 h;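 active = compounds giving at least 50% protection of heart cells from peroxide-induced death in the single-dose screen, raw or plate-pattern-corrected value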;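 also: 0% = DMSO wells with peroxide and 100% = DMSO wells without peroxide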
FAS TE block: FAS thioesterase (human) inhibition; P49327; recombinant FAS-TE, OMFH fluorogenic substrate, fluorescence endpoint; inhibition, % at 15 µM; hit rate 0.67% among 360,000; AID 602261;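 active = compounds whose normalised, plate-corrected inhibition of enzyme fluorescence in the single-dose primary screen is 50% or more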;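 also: 0% = DMSO with enzyme and 100% = substrate without enzyme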
GRIN3A LBD mod: modulators (binders) of human NR3A ligand-binding domain; Tm shift relative to glycine control, % at 25 µM; NR3A LBD differential scanning fluorimetry, Tm shift; 0% = protein alone, 100% = glycine-bound protein; hit rate 2.5% among 340,000; AID 1259313;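 active = melting temperature shift of at least 10% of the positive control shift, at one fixed dose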
hiPSC survival: hiPSC single-cell survival enhancement | survival enhancement, % at 20 µM | hit rate 0.044% among 360,000 | ATPlite luminescence; 100% = ROCK inhibitor wells, 0% = DMSO; in the data active = survival enhancement above about 18%;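 also: cells exposed to compounds for 16 hours before the ATP read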
Arr AP2 block: blocks beta-arrestin peptide binding to AP2 adaptin; inhibition, % at 10 µM; hit rate 0.31% among 340,000; AID 504490; FITC-arrestin peptide / GST-AP2 beads, flow cytometry; AP2 beta2 appendage carries R879A mutation;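 active = inhibition above a set limit, near 3 SD of compounds lacking own fluorescence, cut at about 54% in these data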;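 also: plate controls were DMSO wells for no effect and 5 µM unlabelled arrestin peptide for full effect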
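test system = AP2 appendage R879A on GSH beads | buffer or medium = PBS plus Tween 20 (0.05%) and BSA (0.1%) | incubation = 12 min plus 1 h, RT | detection = bead flow cytometry, FITC channel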
FAS-TE inh conf: confirmation of human fatty acid synthase thioesterase inhibitors | inhibition, % at 15 µM | recombinant FAS-TE, OMFH fluorogenic substrate, fluorescence | hit rate 45% among 2,300 | shares compounds with FAS TE block;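 active = compounds inhibiting the enzyme by at least 50% at 15 µM in any one of the replicates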;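 also: 0% = enzyme with DMSO only and 100% = wells lacking enzyme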
Starred values were filed as active, the others as inactive. A selection: hits, their analogues and other compounds. The true share with any hit is near 4%.

`CCCNC(=O)c1ccc(N2CCC3(CC2)CC(c2cccc(Br)c2)=NO3)c(NC(=O)c2c(Cl)cccc2Cl)c1` gave SENP1 FRET inh 0, H9c2 protect 0, FAS TE block 54*, GRIN3A LBD mod 2, hiPSC survival 0, Arr AP2 block 5 and FAS-TE inh conf 16.
For COc1ccc(C)cc1NC(=O)c1cccc(C(=O)Nc2cc(C)ccc2OC)c1 the results were SENP1 FRET inh 1, H9c2 protect 5, FAS TE block 40, GRIN3A LBD mod -10, hiPSC survival 0 and Arr AP2 block 3.
Screening CCCCC1CC2=C(C(=O)OC(C)(C)O2)C(c2ccc(F)cc2)O1 (centres undefined) returned SENP1 FRET inh -2, H9c2 protect 0, FAS TE block 9 and hiPSC survival -1.
For COc1ccc(CN2C(=O)CN(S(C)(=O)=O)CC2(C)C(=O)Nc2c(C)cccc2C)cc1OC (centres undefined) the results were SENP1 FRET inh 0.
Screening O=C(/C=C/c1ccccc1)c1cc(Br)ccc(=O)c1O returned SENP1 FRET inh 17, H9c2 protect 44, FAS TE block 8, GRIN3A LBD mod -1, hiPSC survival -3 and Arr AP2 block 46.
Cc1ccc(C)c(N2CCN(C(=O)Nc3ccc4c(c3)N(C)C(=O)CS4)CC2)c1 was read as SENP1 FRET inh 6, H9c2 protect -6, FAS TE block 20, GRIN3A LBD mod -4, hiPSC survival 2 and Arr AP2 block -7.
For CCOc1ccc(-c2c(C(=O)N/N=C/c3ccc(C)s3)nnn2-c2nonc2N)cc1 the results were SENP1 FRET inh -3, H9c2 protect 7, FAS TE block 10, GRIN3A LBD mod -2, hiPSC survival 0 and Arr AP2 block 3.
For COc1ccc(C(CNC(=O)c2ccc(-c3cccc(C(F)(F)F)c3)o2)N2CCOCC2)cc1 (centres undefined) the results were SENP1 FRET inh -3, H9c2 protect 8, FAS TE block 24, GRIN3A LBD mod -3, hiPSC survival 1 and Arr AP2 block 9.
For C(=N\n1cnnc1)/c1ccc(N2CCOCC2)cc1 the results were SENP1 FRET inh -1, H9c2 protect -5, FAS TE block -8, GRIN3A LBD mod 0, hiPSC survival -2 and Arr AP2 block 17.
COc1ccccc1CNC(=O)c1cc(S(=O)(=O)N2CCN(c3ccccc3)CC2)ccc1Cl was read as SENP1 FRET inh -1, H9c2 protect -3, FAS TE block 65*, GRIN3A LBD mod 1, hiPSC survival 0, Arr AP2 block 3 and FAS-TE inh conf 25.
`N#Cc1ccc(Sc2nc3ccccc3[nH]2)cc1C#N` gave SENP1 FRET inh 3, H9c2 protect 1, FAS TE block 74*, GRIN3A LBD mod 2, hiPSC survival -3, Arr AP2 block 1 and FAS-TE inh conf 85*.
`COC(=O)C1=CN(c2cccc(OCc3ccccc3)c2)C(N)=C(C#N)C1c1cccc(OC)c1OC` (centres undefined) gave SENP1 FRET inh -14.
`Cc1c(C(=O)N2CCN(c3ccc([N+](=O)[O-])cc3)CC2)oc2ccccc12` gave SENP1 FRET inh -9, H9c2 protect 1, FAS TE block 31, GRIN3A LBD mod 2, hiPSC survival 0 and Arr AP2 block -6.
`Cc1c(O)ccc(C(=O)CN2CCN(c3ccccc3F)CC2)c1O` gave SENP1 FRET inh 1, H9c2 protect -6, FAS TE block -1, GRIN3A LBD mod -5, hiPSC survival 0 and Arr AP2 block -4.
COC(=O)[C@]12CCCCC=C1N(Cc1ccc(Cl)cc1Cl)C(=O)[C@H](CC(=O)N1CCCC1)C2 was read as SENP1 FRET inh 2, FAS TE block 8 and hiPSC survival 0.
`CCOC(=O)[C@@H]1[C@H]2COc3ccc(Br)cc3[C@@H]2N2C(=O)N(c3cccc(Cl)c3)C(=O)[C@@]12C` gave SENP1 FRET inh 2, H9c2 protect -4, FAS TE block 73*, GRIN3A LBD mod 2, hiPSC survival -1, Arr AP2 block -5 and FAS-TE inh conf 52*.
`CC(C)N1CCC1(C)C(=O)Nc1ccccc1OC(F)F` (centres undefined) gave SENP1 FRET inh 1, H9c2 protect 6, FAS TE block -3 and hiPSC survival -1.
`O=C(C[C@H]1C[C@H](C(=O)N2CCOCC2)[C@@]2(CCC3CCCC3)c3[nH]c4cc(-c5ccco5)ccc4c3CCN2C1=O)NCCN1CCOCC1` gave SENP1 FRET inh -29, H9c2 protect 5, FAS TE block 69*, GRIN3A LBD mod -10, hiPSC survival -3, Arr AP2 block -9 and FAS-TE inh conf 80*.
Screening Cc1ccc(S(=O)(=O)c2nnn3c2nc(N2CCN(c4ccccn4)CC2)c2ccccc23)cc1C returned SENP1 FRET inh 3, H9c2 protect 3, FAS TE block 53*, GRIN3A LBD mod -1, hiPSC survival 0, Arr AP2 block 31 and FAS-TE inh conf 0.
CN(CCO)c1cc(NCCCN2CCC(Cc3ccccc3)CC2)c2nonc2c1[N+](=O)[O-] was read as SENP1 FRET inh -47, H9c2 protect 3, FAS TE block 68*, GRIN3A LBD mod 1, hiPSC survival -1, Arr AP2 block -13 and FAS-TE inh conf 42*.
`CCN(Cc1ccccc1)c1ccc(/C=N/NC(=O)c2cccc(S(=O)(=O)N3CCOCC3)c2)cc1` gave SENP1 FRET inh 8, H9c2 protect -6, FAS TE block 82*, GRIN3A LBD mod -8, hiPSC survival 0, Arr AP2 block -7 and FAS-TE inh conf 8.
For CCOC(=O)[C@H]1[C@H]2COc3ccc(Cl)cc3[C@@H]2N2C(=O)c3ccc(Cl)cc3NC(=O)[C@@]12C the results were SENP1 FRET inh -1, H9c2 protect 21, FAS TE block 59*, GRIN3A LBD mod -5, hiPSC survival 2, Arr AP2 block 29 and FAS-TE inh conf 43.
Screening COc1cc(/C=N/NC(=O)COc2cccc(F)c2)ccc1OS(=O)(=O)c1ccc(C)cc1 returned SENP1 FRET inh 1, H9c2 protect 9, FAS TE block 27, GRIN3A LBD mod 6, hiPSC survival 3 and Arr AP2 block 33.
Cc1cccc(N2CCN(C(=O)COc3ccc4ccc(=O)oc4c3)CC2)c1C was read as SENP1 FRET inh 0, H9c2 protect 4, FAS TE block 70*, GRIN3A LBD mod 0, hiPSC survival 1, Arr AP2 block 6 and FAS-TE inh conf 83*.

Screening data as filed in PubChem.
